# The list is not random: actives were taken first. Their share in the collection is about 2.1%.
# Runt-CBFb FRET – Runt domain-CBFb interaction inhibition; Q01196+Q13951; Cerulean-Runt/Venus-CBFb FRET ratio 530/480, 1 h; inhibition, % at 20 µM; 220,000 compounds, 0.46% hits;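 active = inhibition over about 50% at 20 µM in the single-dose screen, limit read from the data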;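 note: 0% = DMSO wells and 100% = excess unlabeled CBFb competitor control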
# Target sequence (Q01196 whole entry, looked up, the tested form may be a part): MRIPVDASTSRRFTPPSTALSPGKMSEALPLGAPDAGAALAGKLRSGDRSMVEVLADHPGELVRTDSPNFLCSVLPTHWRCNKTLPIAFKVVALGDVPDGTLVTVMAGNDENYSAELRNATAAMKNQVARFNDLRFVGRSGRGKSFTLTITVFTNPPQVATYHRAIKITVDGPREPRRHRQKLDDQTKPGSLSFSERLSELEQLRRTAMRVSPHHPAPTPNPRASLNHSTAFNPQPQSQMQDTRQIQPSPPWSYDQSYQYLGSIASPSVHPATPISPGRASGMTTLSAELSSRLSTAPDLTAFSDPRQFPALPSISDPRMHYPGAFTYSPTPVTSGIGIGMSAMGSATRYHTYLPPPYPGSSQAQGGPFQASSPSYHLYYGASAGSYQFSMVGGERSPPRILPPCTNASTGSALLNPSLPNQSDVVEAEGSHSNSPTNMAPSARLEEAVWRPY
# Target sequence (Q13951 whole entry, looked up, the tested form may be a part): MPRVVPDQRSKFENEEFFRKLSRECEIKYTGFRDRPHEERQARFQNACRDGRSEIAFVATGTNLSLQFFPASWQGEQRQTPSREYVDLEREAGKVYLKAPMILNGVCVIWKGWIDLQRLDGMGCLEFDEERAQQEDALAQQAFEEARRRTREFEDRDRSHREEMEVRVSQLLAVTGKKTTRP
#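 test system = Cerulean-tagged RUNX1 Runt domain (FRET donor) fusion protein | reagent = Venus-CBFb binding partner, 100 nM | incubation = protein complex preformed 1 h, compound exposure 1 h, room temperature, dark | detection = FRET fluorescence | read-out basis = loss of energy transfer signal | controls = 5 µM unlabeled CBFb as full-inhibition high control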
# L929 necroptosis – blocks zVAD induced death of L929 cells; L929 zVAD necroptosis rescue, ATP luminescence, 24 h; with zVAD 60 µM; viability rescue, % at 10 µM; 220,000 compounds, 0.38% hits; AID 1377;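 active = activation, scaled between plate controls, above about 75%, limit read from the data; inactive = activation under that limit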;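 note: 0% = zVAD with DMSO and 100% = DMSO alone without zVAD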
# TNF death inh – TNF-alpha cell death inhibition in Jurkat FADD-/- cells; 220,000 compounds, 0.068% hits; AID 463075; activation (protection from cell death), % at 10 µM; Jurkat FADD-/- TNF necroptosis rescue, ATP luminescence, 24 h; 0 = TNF only, 100 = no-TNF cells;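 active = activation, meaning protection from cell death, of at least 50% relative to plate controls; inactive = activation below 50%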;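 note: necroptosis triggered by 40 ng/mL TNF-alpha added together with compound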
# Hck-Nef inh – inhibitors of human Hck kinase activated by Nef; P08631; inhibition, % at 20 µM; Recombinant Hck-YEEI plus Nef, Z-Lyte FRET kinase assay; AID 463187; 220,000 compounds, 0.68% hits;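 active = Hck-Nef kinase inhibition above about 50%, limit read from the data; inactive = inhibition below that limit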;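 note: 0% = DMSO with Hck plus Nef and 100% = Hck alone without Nef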
# Runt-SMMHC FRET – inhibitors of human RUNX1 Runt domain binding to CBFb-SMMHC; Cerulean-Runt/Venus-CBFb-SMMHC FRET ratio 530/480, 1 h; inhibition, % at 20 µM; Q01196+Q13951; AID 1434; 220,000 compounds, 0.74% hits;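 active = mean inhibition across duplicate retests at 20 µM reaching about 50%, limit read from the data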;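 note: 0% = DMSO wells and 100% = wells with excess untagged CBFb-SMMHC; inhibitors lower the FRET ratio by blocking Runt binding to CBFb-SMMHC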
# RanGTP-Impb inh – disruptors of Ran-importin-beta complex formation – biochemical, FRET, CFP-Ran, YFP-importin-beta, homogeneous, primary screen; cell-free CFP-Ran/YFP-importin-beta FRET ratio; inhibition, % (test concentration not listed); 300,000 compounds, 1.1% hits;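 active = more than half of the replicate wells show a fall in the fluorescence ratio signal beyond about 16%, limit read from the data, passing the limit was not always enough; inconclusive = exactly half of the replicate wells pass the set limit; inactive = fewer than half of replicates pass the limit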;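 note: 0% = DMSO wells and 100% = Ran loaded with GDP instead of GTP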
# Runt-CBFb TRFRET – inhibitors of human RUNX1 Runt domain binding to CBFb | shares compounds with Runt-CBFb FRET | TR-FRET RUNX1 Runt domain-CBFb binding | inhibition, % at 20 µM | 480 compounds, 20% hits | AID 1502; in the data active = inhibition above about 40%
# Active calls of the source: *; ? = inconclusive; . = not tested or not shown.
SMILES,Runt-CBFb FRET,L929 necroptosis,TNF death inh,Hck-Nef inh,Runt-SMMHC FRET,RanGTP-Impb inh,Runt-CBFb TRFRET
Cc1oc2cc(O)ccc2c(=O)c1-c1ccccc1,-0.6,2.4,0.1,23.3,3.8,0.2,.
O=C(O)C[C@H]1c2cc(C(F)(F)F)ccc2S(=O)(=O)N1C1CCN(Cc2ccccc2)CC1,.,.,.,.,.,2.1,.
Cc1ccc2nc3c(cc2c1)c(NC(=O)c1ccccn1)nn3CC(C)C,52.9*,0.1,-1.0,21.5,90.0*,116.4*,33.4
CC(=O)N(c1ccc2oc(=O)sc2c1)S(=O)(=O)c1cccs1,71.5*,1.9,0.1,-0.5,63.4*,7.4,22.0
Cc1c(NS(=O)(=O)c2ccc3c(c2)CCN3C(=O)C2CC2)c(=O)n(-c2ccccc2)n1C,56.6*,2.3,0.3,0.5,-8.1,2.3,-10.1
COc1ccccc1CCn1c(N)c(C#N)c2nc3ccccc3nc21,80.3*,-0.1,-4.1,16.5,140.0*,56.4*,36.7
O=C(NCc1ccc(F)cc1)c1noc2c1CCCC2,54.5*,-0.6,14.2,-0.4,-1.0,-2.7,3.6
O=C(NCC(c1ccc(F)cc1)N1CCOCC1)c1ccco1 (stereo unspecified),.,.,.,.,.,-0.7,.
CC(C)NC(=O)c1cccc(Cn2cc(Cl)cn2)c1,53.6*,0.0,-2.1,1.1,2.0,3.7,-8.0
Cc1cc(C)nc(SCC(=O)c2cc3ccccc3oc2=O)n1,53.8*,-0.4,-2.7,14.5,26.1,-0.7,14.2
Nc1ccc(S(=O)(=O)Nc2nccc(/C=C/c3ccc(Cl)cc3Cl)n2)cc1,-11.4,-0.2,-3.5,21.0,-9.0,2.1,.
CN(C(=O)c1ccccn1)c1nnc(-c2cccnc2)s1,82.1*,0.0,0.1,1.5,-2.0,.,-6.3
CCN(CC)c1ccc2cc(C(=O)Nc3cccnc3N3CCOCC3)c(=O)oc2c1,59.0*,.,.,.,79.2*,.,16.8
Cc1ccc(NC(=O)/C(C#N)=C/c2cn(CC(=O)NCc3ccco3)c3ccccc23)cc1C,-96.2,5.9,2.9,31.5,-112.2,-0.2,.
COc1cc(OC)nc(Oc2ccccc2C(=O)Oc2cccc(C)c2)n1,-3.5,-0.4,-1.4,0.5,-0.6,-2.5,.
COc1ccc(OC)c(C2CC(=O)C(C)C(c3cc(OC)ccc3OC)N2)c1 (stereo unspecified),1.5,-0.2,0.9,-0.2,-1.2,10.7,.
Nc1nc(CSc2nnnn2-c2ccc(F)c(Cl)c2)nc(N2CCOCC2)n1,.,0.6,-0.2,4.7,.,4.2,.
COc1ccc(N2CC(C(=O)N3CCc4ccccc43)CC2=O)cc1 (stereo unspecified),.,.,.,.,.,-0.3,.
CN1/C(=C/C(=O)C2CCC2)Sc2ccccc21,51.4*,0.3,-9.6,3.1,25.2,3.6,7.5
CC(=O)Oc1ccc2ccc(=O)oc2c1,51.2*,-1.0,-0.5,122.1*,85.2*,12.9,38.9
COc1ccc(CCNC(=O)c2ccccc2C(=O)NCCc2ccc(OC)c(OC)c2)cc1OC,.,.,.,.,.,2.1,.
O=C1C(O)CC2c3ccccc3CC3(CCCC3)N12 (stereo unspecified),57.6*,0.5,0.6,3.0,2.2,-2.4,28.1
CCC(Sc1nc(C)cc(C)n1)C(=O)NC1=NN=C(c2ccc(C)cc2)CS1 (stereo unspecified),10.0,0.1,-6.3,1.6,26.4,3.3,.
CC1(C)CC(=O)c2c(oc3cc(O)c(O)cc23)C1,52.1*,1.0,-2.0,-2.3,44.0,-0.1,24.9
CN1/C(=C\C(=O)c2cccs2)Sc2ccccc21,52.5*,0.6,-7.0,49.8,93.9*,?,-0.1
SMILES,Runt-CBFb FRET,L929 necroptosis,TNF death inh,Hck-Nef inh,Runt-SMMHC FRET,RanGTP-Impb inh,Runt-CBFb TRFRET
COc1ccc(C2C(C#N)=C(N)N(Nc3ccccc3)C3=C2C(=O)CC(C)(C)C3)cc1C (stereo unspecified),61.5*,0.2,-10.7,0.5,101.5*,3.3,-2.8
CCN(CC(=O)NC(C)(C)C)C(=O)CN1c2cccc3cccc(c23)S1(=O)=O,.,.,.,.,.,-1.4,.
CCOC(=O)c1ccc(N/C=C\C(=O)c2cccc(OC)c2)cc1,-5.4,3.1,-0.9,0.0,-11.2,1.4,.
COc1ccc([N+](=O)[O-])cc1N(CC(=O)N1CCCC1)S(C)(=O)=O,2.0,-0.4,-0.7,6.8,-3.4,-0.1,.
COc1ccc(-n2nnnc2Sc2ccc(S(=O)(=O)N3CCOCC3)cn2)cc1,57.1*,.,.,.,34.9,1.4,-39.0
CCOc1cc2c(cc1OCC)C(c1ccccc1)N(c1ccccc1)C(=O)C2 (stereo unspecified),-5.3,0.4,2.6,6.8,3.4,1.2,.
CC(C)C(=O)N(c1ccc2oc(=O)sc2c1)S(=O)(=O)c1cccs1,57.9*,1.4,-0.7,-0.5,36.6,-0.1,38.5
O=C1c2ccc3c4c(ccc(c24)C(=O)N1c1cccc(O)c1)C(=O)N(c1cccc(O)c1)C3=O,2.4,7.0,1.6,30.8,0.9,-1.8,.
COc1ccc2nc(C)cc(NCc3ccc(F)cc3)c2c1,.,.,.,.,.,-12.4,.
O=C(NC(Cc1c[nH]c2ccccc12)C(=O)NCc1ccc(F)cc1)OCc1ccccc1 (stereo unspecified),-1.0,1.4,1.7,2.7,5.6,-2.9,.
COc1cc(OC)cc(C(=O)/C=C2\Sc3ccccc3N2C)c1,56.8*,1.1,-1.4,-4.2,47.7,1.5,6.3
Cc1cc(C)c2c(N)c(C(=O)Nc3nccs3)sc2n1,55.7*,4.8,4.2,6.3,38.7,-0.2,16.4
CC1(C)C(N(O)C(=O)Nc2ccccc2)N(c2cccc(Cl)c2)C(=O)N1O (stereo unspecified),53.0*,-0.1,-1.3,-1.2,-3.9,0.9,-13.9
O=C1NC(=S)S/C1=C\c1ccc(SCc2ccccc2)o1,28.0,2.0,0.0,5.6,-2.6,.,.
c1ccc(-c2onc3cc4c(cc23)OCCO4)cc1,77.4*,65.0,-2.3,-4.6,103.9*,6.3,11.1
COC(=O)C1CCN(C2CC(=O)N(c3cc(C)cc(C)c3)C2=O)CC1 (stereo unspecified),0.8,0.8,0.8,-16.1,4.2,0.0,.
CCOc1ccc(CO[C@@H]2O[C@H](CO)[C@@H](O)[C@H](O)[C@H]2NC(C)=O)cc1OC,.,.,.,.,.,1.8,.
O=C(c1ccccc1)c1ccccc1N1C(=O)C=CC1=O,64.4*,-1.0,-21.4,-168.2,69.9*,1.3,14.5
CCOC(=O)c1cnc2ccc(C)cc2c1Sc1ccc(F)cc1,85.8*,0.6,-9.5,-0.4,-10.0,-3.5,-47.6
CC(NC(=O)OC(C)(C)C)C(=O)Oc1ccc2ccc(=O)oc2c1 (stereo unspecified),68.2*,0.8,-0.6,74.4*,112.6*,.,36.4
Cc1cc2c(c(=O)n1CCc1ccccc1)C(c1ccco1)C(C#N)=C(N)O2 (stereo unspecified),61.9*,-0.1,-6.2,0.6,.,11.4,34.1
COc1ccc(C2(C)NC(=O)N(CC3CCCCC3)C2=O)cc1 (stereo unspecified),.,.,.,.,.,-1.3,.
